The results in this text go back to ChEMBL document CHEMBL1921750 (J Med Chem, 2011).

One data set concerns the target Cannabinoid receptor 2 (Homo sapiens, UniProt P34972). Description: Displacement of [3H]CP55940 from human CB2 receptor expressed in human HEK293 cells. In kind it is cell-based. Summed up: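 Membranes from HEK-293 cells stably expressing human CB1 or CB2. Compounds displacing >50% at 10 μM got curves at 1–1000 nM. Ki from IC50 via Cheng–Prusoff. Three experiments in duplicate. SI = Ki CB2/Ki CB1.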

In data set [1] the target is T1, Cannabinoid receptor 1 (Homo sapiens, UniProt P21554). Description: Displacement of [3H]CP55940 from human CB1 receptor expressed in human HEK293 cells. In kind it is cell-based.
T1 sequence (P21554 whole entry): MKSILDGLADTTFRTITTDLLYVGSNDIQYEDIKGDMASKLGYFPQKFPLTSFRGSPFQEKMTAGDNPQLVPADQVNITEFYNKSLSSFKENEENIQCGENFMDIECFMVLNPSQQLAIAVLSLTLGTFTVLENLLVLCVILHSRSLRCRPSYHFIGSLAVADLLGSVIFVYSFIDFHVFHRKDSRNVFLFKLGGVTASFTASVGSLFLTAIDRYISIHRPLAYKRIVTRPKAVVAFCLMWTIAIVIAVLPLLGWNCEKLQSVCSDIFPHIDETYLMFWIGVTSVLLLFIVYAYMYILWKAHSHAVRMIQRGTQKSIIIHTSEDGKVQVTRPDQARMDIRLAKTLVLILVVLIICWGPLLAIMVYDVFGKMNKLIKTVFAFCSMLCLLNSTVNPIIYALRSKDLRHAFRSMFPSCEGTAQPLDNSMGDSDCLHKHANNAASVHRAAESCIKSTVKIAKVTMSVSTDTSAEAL
Data set [2] deals with Cannabinoid receptor 1 (Mus musculus) (UniProt P47746). Nature of the data set: Agonist activity at MF1 mouse brain CB1 receptor assessed as induction of [35S]GTPgammaS binding after 60 mins by liquid scintillation counting relative to cannabinoid receptor agonist CP55940. In kind it is functional, tissue-based. Summed up:
(§1)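 [35S]GTPγS binding in buffer of 50 mM Tris-HCl, 50 mM Tris-base, 5 mM MgCl2, 1 mM EDTA, 100 mM NaCl, 1 mM DTT, 0.1% BSA with 0.1 nM [35S]GTPγS and 30 μM GDP. Mouse whole brain membranes (5 μg/well) were preincubated 30 min at 30 °C with adenosine deaminase. CHO-hCB1 membranes were used at 50 μg/well. Test range 1 nM–10 μM. Incubation 60 min at 30 °C, filtration, scintillation counting. Nonspecific binding taken with 30 μM GTPγS. Net stimulation = agonist minus basal. EC50/Emax by sigmoid nonlinear regression.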
For orientation: GTPγS is a poorly hydrolysed GTP analogue; its binding reports G protein activation.

For data set [3] the target is unchanged. Nature of the data set: Antagonist activity at MF1 mouse brain CB1 receptor assessed as inhibition of CP55940-induced [35S]GTPgammaS binding at 1 uM after 60 mins by liquid scintillation counting. In kind it is functional. The method in brief: (§2)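 Same [35S]GTPγS assay on mouse whole brain membranes (5 μg/well, adenosine deaminase-preincubated). 0.1 nM [35S]GTPγS, 30 μM GDP. Single concentration of test compound, 1 μM or 100 nM, against a log concentration-response curve of CP-55940. Incubation 60 min at 30 °C. Read by filtration and liquid scintillation counting.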

The species named for a further data set is Homo sapiens. Nature of the data set: Selectivity index, ratio of Ki for human CB2 receptor to Ki for human CB1 receptor. The method in brief:
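Membranes from HEK-293 cells stably expressing human CB1 or CB2. […] Preliminary screen at 5, 10, 25 μM. Compounds displacing >50% at 10 μM got curves at 1–1000 nM. Ki from IC50 via Cheng–Prusoff. Three experiments in duplicate. SI = Ki CB2/Ki CB1.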

Data set [4] has as its target T1, Cannabinoid receptor 1. Description: Agonist activity at human CB1 receptor expressed in CHO cells assessed as induction of [35S]GTPgammaS binding after 60 mins by liquid scintillation counting. In kind it is functional, cell-based. Summed up:
as §1

Data set [5] deals with T1, Cannabinoid receptor 1. Nature of the data set: Antagonist activity at human CB1 receptor expressed in CHO cells assessed as inhibition of CP55940-induced [35S]GTPgammaS binding after 60 mins by liquid scintillation counting. In kind it is functional, cell-based.
Data set [6] addresses Cannabinoid receptor 1 (Mus musculus, UniProt P47746). Description: Agonist activity at MF1 mouse brain CB1 receptor assessed as induction of [35S]GTPgammaS binding after 60 mins by liquid scintillation counting. In kind it is functional, tissue-based. The method in brief:
as §1

Data set [7] deals with Plasma. Description: Metabolic stability of the compound in human plasma assessed as plasma esterase-mediated compound hydrolysis at 100 uM from 15 to 120 mins by reverse-phase LC-MS analysis. Format: ADME, cell-free. Summed up: (§3)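 Citrated human plasma, or water as control, spiked to final 1 × 10⁻⁴ or 2 × 10⁻⁴ M. Incubated at 37 °C for 0, 15, 30, 60, 120 min, stopped with acetonitrile, centrifuged. Supernatant run by reverse-phase LC (C8, methanol/water 92/8) with UV 254 nm and positive-ion MS. Triplicates. AUC(0–120 min) compared by Student's t test.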

Data set [8] can be described thus: Chemical stability of the compound in biological buffer at 2.1 mM at 30 degC after 90 mins by LC-MS/MS analysis. In kind it is physicochemical. The settings on record: 1.5 h, 2100 µM. The method in brief:
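DMSO solution (2.1 mM stock) diluted in GTPγS binding buffer and incubated 90 min at 30 °C. Samples taken at 60 and 90 min and analysed by LC–ESI triple-quadrupole MS (positive mode, C18, acetonitrile/0.1% formic acid gradient) for hydrolysis products.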

The subject of data set [9] is Plasma. Description: Metabolic stability of the compound in human plasma assessed as plasma esterase-mediated compound hydrolysis at 200 uM from 15 to 120 mins by reverse-phase LC-MS analysis. In kind it is ADME, cell-free. Summed up: as §3
For a further data set, the system named is CYP3A4. Nature of the data set: Metabolic stability assessed as compound remaining at 1 uM after 1 hr by LC-MS analysis in presence of human CYP3A4 and NADPH. The settings on record: human CYP3A4 enzyme, read-out: Stability. In kind it is ADME. The method in brief: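 Recombinant human CYP3A4 at 20 pmol/mL (0.1–0.2 mg/mL protein). Substrate final 1 μM, 0.25% organic solvent. Run with NADPH regenerating system or phosphate buffer instead. Incubated 1 h at 37 °C, stopped with acetonitrile. Percent remaining by MS.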

For data set [10], the target named is Cannabinoid receptor 1 (Mus musculus) (UniProt P47746). Description: Antagonist activity at MF1 mouse brain CB1 receptor assessed as inhibition of CP55940-induced [35S]GTPgammaS binding at 100 nM after 60 mins by liquid scintillation counting. In kind it is functional. The method in brief:
as §2

Usually Ki stands for the equilibrium dissociation constant of an inhibitor or competing ligand from its target. The low end stands for a stronger hold on the target, the high end for a looser hold on the target. Usually Emax stands for the greatest response seen or fitted, relative to the assay's reference. For orientation: EC50 means the concentration giving half of the maximal effect.

Active and inactive are the calls of the source. The rule behind the calls is not given here.

Cannabinoid receptor 1 (Mus musculus, UniProt P47746), sequence (P47746 whole entry): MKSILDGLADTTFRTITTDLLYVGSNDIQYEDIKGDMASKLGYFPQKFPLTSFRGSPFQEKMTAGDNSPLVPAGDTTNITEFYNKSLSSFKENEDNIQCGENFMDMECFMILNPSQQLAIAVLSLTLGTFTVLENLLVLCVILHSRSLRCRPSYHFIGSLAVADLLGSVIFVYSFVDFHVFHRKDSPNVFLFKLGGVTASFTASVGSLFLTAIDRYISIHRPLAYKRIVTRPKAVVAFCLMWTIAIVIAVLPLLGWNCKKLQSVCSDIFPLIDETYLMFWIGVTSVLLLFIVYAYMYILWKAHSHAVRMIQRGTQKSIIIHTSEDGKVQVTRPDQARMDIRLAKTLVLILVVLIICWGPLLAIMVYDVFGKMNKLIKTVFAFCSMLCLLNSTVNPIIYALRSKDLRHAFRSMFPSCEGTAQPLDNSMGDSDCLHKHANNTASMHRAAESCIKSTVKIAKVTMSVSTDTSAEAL
Cannabinoid receptor 1 (Mus musculus), sequence (P47746 whole entry): as above
Cannabinoid receptor 2, sequence (P34972 whole entry): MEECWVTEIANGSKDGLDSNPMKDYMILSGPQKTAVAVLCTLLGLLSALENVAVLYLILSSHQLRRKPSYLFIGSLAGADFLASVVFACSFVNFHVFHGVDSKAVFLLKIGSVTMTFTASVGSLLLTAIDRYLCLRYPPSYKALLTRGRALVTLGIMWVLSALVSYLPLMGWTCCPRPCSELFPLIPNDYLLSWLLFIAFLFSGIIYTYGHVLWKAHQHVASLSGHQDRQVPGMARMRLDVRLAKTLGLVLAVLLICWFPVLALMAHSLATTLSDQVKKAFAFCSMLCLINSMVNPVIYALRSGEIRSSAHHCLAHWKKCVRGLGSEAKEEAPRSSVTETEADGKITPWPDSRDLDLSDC

Turning to `CCCCCCc1ccc(O)cc1OCCCCCCCC(=O)OC(CO)CO`, the results for the Ki on Cannabinoid receptor 2 and at Cannabinoid receptor 1 [1] were 1800 nM and 800 nM, respectively.

On to `CCCCCCC(C)(C)c1cc(O)cc(OCCCCCCCCCCCCOC(CO)CO)c1`, for which the values for the Ki at Cannabinoid receptor 2 and at Cannabinoid receptor 1 [1] were 1670 nM and 1040 nM, respectively.

With `CCCCCCC(C)(C)c1cc(O)cc(OCCCCCCCC(=O)OC(CO)CO)c1`, the Ki is 790 nM at Cannabinoid receptor 2 and 1120 nM at Cannabinoid receptor 1 [1].

As to `CCCCCCC(C)(C)c1cc(O)cc(OCCCCCCCCCCCC(=O)OC(CO)CO)c1`, the values for the Ki on Cannabinoid receptor 2 and on Cannabinoid receptor 1 [1] were 800 nM and 2710 nM, respectively.

Consider `CCCCC/C=C\C/C=C\C/C=C\C/C=C\CCCCOC(CO)CO`, for which the Ki was greater than 3000 nM on Cannabinoid receptor 2 and 20 nM on Cannabinoid receptor 1 [1].

Consider `CCCCCc1cc(O)cc(OCCCCCCOC(CO)CO)c1`, for which the Ki was 910 nM at Cannabinoid receptor 2 and 430 nM at Cannabinoid receptor 1 [1].

Turning to `CCCCCc1cc(O)cc(OCCCCCCCCCCC(=O)OC(CO)CO)c1`, the Ki at Cannabinoid receptor 2 came out at 870 nM; on Cannabinoid receptor 1 [1], 5600 nM.

Regarding `CCCCCc1cc(O)cc(OCCCCCCCCCCC(=O)OCC(O)CO)c1` (stereo not given), the figures for the Ki on Cannabinoid receptor 2 and at Cannabinoid receptor 1 [1] were 7910 nM and greater than 10000 nM, respectively.

Turning to `CCCCCc1cc(O)cc(OCCCCCCCCCCOC(CO)CO)c1`, the Ki on Cannabinoid receptor 2 and on Cannabinoid receptor 1 [1] was greater than 10000 nM throughout.

In the case of `CCCCCCC(C)(C)c1cc(O)cc(OCCCCCCCCCCOC(CO)CO)c1`, the Ki was 380 nM on Cannabinoid receptor 2 and 2940 nM on Cannabinoid receptor 1 [1].

Turning to `CCCCCc1cc(O)cc(OCCCCCCCCCCCCOC(CO)CO)c1`, the Ki at Cannabinoid receptor 2 is greater than 10000 nM; at Cannabinoid receptor 1 [1] it was 3780 nM.

In the case of `CCCCCCc1ccc(O)cc1OCCCCCCCCCCC(=O)OCC(O)CO` (stereo not given), the Ki was 4820 nM on Cannabinoid receptor 2 and greater than 10000 nM on Cannabinoid receptor 1 [1].

Turning to `CCCCCCc1ccc(OCCCCCCCCCCC(=O)OC(CO)CO)cc1O`, the Ki at Cannabinoid receptor 2 was 7870 nM; on Cannabinoid receptor 1 [1], greater than 10000 nM.

On to `CCCCCc1cc(O)cc(OCCCCCCCCOC(CO)CO)c1`, for which the figures for the Ki on Cannabinoid receptor 2 and on Cannabinoid receptor 1 [1] were 1160 nM and 1860 nM, respectively.

Take `CCCCCCC(C)(C)c1cc(O)cc(OCCCCCCCCCCC(=O)OCC(O)CO)c1` (stereo not given): the Ki on Cannabinoid receptor 2 was 310 nM; at Cannabinoid receptor 1 [1], greater than 10000 nM.

For `CCCCCCc1ccc(OCCCCCCCCCCOC(CO)CO)cc1O`, the Ki at Cannabinoid receptor 2 is 2390 nM; at Cannabinoid receptor 1 [1], greater than 10000 nM.

As for `CCCCCc1cc(O)cc(OCCCCCCCC(=O)OC(CO)CO)c1`, the values for the Ki on Cannabinoid receptor 2 and on Cannabinoid receptor 1 [1] were 7870 nM and 5600 nM, respectively.

In the case of `CCCCCCc1ccc(O)cc1OCCCCCCCCCCC(=O)OC(CO)CO`, the Emax in [2] is 11.4%. The outcome (in data set [3]; at Cannabinoid receptor 1 [4]; at Cannabinoid receptor 1 [5]) was inactive. Moreover, the Ki on Cannabinoid receptor 2 came to 1800 nM; at Cannabinoid receptor 1 [1], 60 nM. In addition, the Ratio Ki in the data set filed under Homo sapiens came to 32. Further, the EC50 on Cannabinoid receptor 1 [6] turned out to be 78.4 nM.

Turning to `CCCCCCc1ccc(OCCCCCCCC(=O)OC(CO)CO)cc1O`, the Ki at Cannabinoid receptor 2 is 7870 nM; on Cannabinoid receptor 1 [1], greater than 10000 nM.

For the compound `CCCCCCC(C)(C)c1cc(O)cc(OCCCCCCCCOC(CO)CO)c1`, the Ki is 110 nM at Cannabinoid receptor 2 and 270 nM on Cannabinoid receptor 1 [1].

`CCCCCCC(C)(C)c1ccc([C@@H]2C[C@H](O)CC[C@H]2CCCO)c(O)c1` [CP-55940]: in data set [2], the Emax came to 104%. On Cannabinoid receptor 1 [6], the EC50 is 42 nM.

`CCCCCCC(C)(C)c1cc(O)cc(OCCCCCCOC(CO)CO)c1` gave a Ki on Cannabinoid receptor 2 of 190 nM. This lies in the sub-micromolar range.

Consider `CCCCCCC(C)(C)c1cc(O)cc(OCCCCCCCCCCC(=O)OC(CO)CO)c1`, for which the Stability entry (with Plasma [7]; in [8]; with Plasma [9]) was “Stable” in each case. Besides, the Emax in [2] is 14.7%. Moreover, the remaining at 1 h, 1 µM in the data set with CYP3A4 amounted to 24%. In addition, the Ki on Cannabinoid receptor 2 turned out to be 790 nM; at Cannabinoid receptor 1 [1] it was 10 nM. Further, the Ratio Ki in the data set filed under Homo sapiens came out at 88. For the same compound, the result (on Cannabinoid receptor 1 [4]; at Cannabinoid receptor 1 [5]; in data set [10]) was inactive. For the same compound, at Cannabinoid receptor 1 [6], the EC50 is 6.3 nM.

For `CCCCCCc1ccc(OCCCCCCCCCCC(=O)OCC(O)CO)cc1O` (stereo not given), the values for the Ki at Cannabinoid receptor 2 and on Cannabinoid receptor 1 [1] were 10400 nM and greater than 10000 nM, respectively.

Turning to `CCCCCCc1ccc(OCCCCCCOC(CO)CO)cc1O`, the Ki at Cannabinoid receptor 2 was 1130 nM; on Cannabinoid receptor 1 [1], greater than 10000 nM.
